Reference: article PMC9289880 (Journal of Medicinal Chemistry, 2022)
Read-outs that look alike come from different tables or passages of the source. *1 amine or outer side, *2 acyl side, *3 side chain or, on linkers, in order; H or OH if unused. Where a SMILES comes first, the peptide text is derived from it. Bridges are numbered along the chain shown (N, C = ends). [ ]: non-standard residue; d: D form. Pro(3R-Ph) = O=C(O)[C@H]1NCC[C@@H]1c1ccccc1; Bip = N[C@@H](Cc1ccc(-c2ccccc2)cc1)C(=O)O; αMeS = C[C@](N)(CO)C(=O)O; CH2 = C([*:1])[*:2]

How the values were obtained:
pERK, AsPC-1 cells = assay: AlphaScreen pERK assay in AsPC-1 cells; type: cell-based; conditions: pERK
Summary of the method: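 AsPC-1 cells grown in RPMI 1640 (GlutaMAX, HEPES) with 10% FBS and penicillin/streptomycin. Seeded at 15 000 cells/well and held overnight at 37 °C, 5% CO2, then switched to serum-free medium. Compound dose-response series added acoustically, then incubated 2 and 18 h. Cells washed with DPBS and lysed with protease inhibitors. pERK (615 nm) and total ERK (535 nm) read by AlphaScreen SureFire multiplex. pERK/total ERK ratio fitted to 4-parameter logistic.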

pERK, A375 cells = assay: AlphaScreen pERK counter screen in A375 cells; type: cell-based
[1] = Cell homogenate stability assay; type: in vitro ADME; conditions: human
Summary of the method: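 HeLa cells suspended at 1 × 10^6 cells/mL, probe-sonicated on ice until homogeneous, then frozen at −20 °C until use. Peptides incubated with the homogenate (1 × 10^6 cells/mL equivalent). Loss of parent peptide over increasing time quantified by LC-MS/MS.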

AsPC-1 cells = assay: LDH release; type: cell-based; conditions: 18 h LDH release assay
Summary of the method: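 AsPC-1 cells seeded at 15 000/well overnight, then dosed with a compound titration in serum-free medium at 37 °C, 5% CO2. At 18 h post dose, part of the medium was transferred and mixed 1:1 with CytoTox-ONE reagent. Plates shaken 45 min at ambient temperature and fluorescence read (ex 560/em 590 nm). Dose-response curves fitted to 4-parameter logistic.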

KRAS^G12D = KRAS^G12D (Homo sapiens, UniProt P01116, G12D); assay: SOS-catalyzed guanine nucleotide exchange; type: biochemical
HeLa cells = assay: NanoClick cell permeability assay; type: in vitro ADME, Human
[2] = read-out: AlphaScreen (AsPC-1) 2 h IC50, AsPC-1, 2 h
[3] = read-out: AlphaScreen (AsPC-1) 18 h IC50, AsPC-1, 18 h

Chain of KRAS^G12D (P01116 1-188 isoform P01116-2 G12D): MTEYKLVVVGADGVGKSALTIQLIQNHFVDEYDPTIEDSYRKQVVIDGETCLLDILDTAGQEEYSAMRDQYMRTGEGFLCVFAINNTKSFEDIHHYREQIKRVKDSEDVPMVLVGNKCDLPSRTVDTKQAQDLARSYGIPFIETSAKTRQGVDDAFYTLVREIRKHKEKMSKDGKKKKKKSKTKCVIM

In the case of `CC[C@H](C)[C@@H]1NC(=O)[C@H](Cc2ccc(-c3ccccc3)cc2)NC(=O)[C@H](CC(C)C)NC(=O)[C@@H]2[C@@H](c3ccccc3)CCN2C(=O)[C@H](NC(=O)[C@@H](CCCNC(=N)N)NC(=O)[C@@H](CCCNC(=N)N)NC(C)=O)CSCSC[C@@H](C(=O)N[C@H](CCCNC(=N)N)C(=O)N[C@H](CCCNC(=N)N)C(N)=O)NC(=O)[C@H](C(C)C)NC(=O)[C@@H]2CCCN2C(=O)[C@H](CC(=O)O)NC(=O)[C@H](Cc2ccc(O)cc2)NC(=O)[C@](C)(CO)NC1=O` [peptide 7, Ac-rr-cyclo(c(methylene)-Prot3Ph-L-Bip-I-aMeS-YDPVC)-rr-NH2] (Ac-[dR][dR][dC][Pro(3R-Ph)]L[Bip]I[αMeS]YDPVC[dR][dR]-NH2; linker 3-13 via CH2), the IC50 (pERK, AsPC-1 cells; [2]) is reported as 3800 nM, the IC50 (pERK, AsPC-1 cells; [3]) is reported as 3900 nM and the “activity in A375 counter screen, in words” value (pERK, A375 cells) is reported as “no LDH release or activity”. For the same molecule, the half-life ([1]; tissue homogenate) was greater than 6.2 h, the “LDH release / membrane integrity, in words” value (AsPC-1 cells) was “no LDH release” and the “SOS GNE potency / binding, in words” value (KRAS^G12D) was “subnanomolar”.

Work on `CC[C@H](C)[C@@H]1NC(=O)[C@H](Cc2ccc(-c3ccccc3)cc2)NC(=O)[C@H](CC(C)C)NC(=O)[C@@H]2[C@@H](c3ccccc3)CCN2C(=O)[C@H](NC(=O)[C@@H](CCCNC(=N)N)NC(=O)[C@@H](CCCNC(=N)N)NC(=O)[C@H](CCCCN=[N+]=[N-])NC(C)=O)CSCSC[C@@H](C(=O)N[C@H](CCCNC(=N)N)C(=O)N[C@H](CCCNC(=N)N)C(N)=O)NC(=O)[C@H](C(C)C)NC(=O)[C@@H]2CCCN2C(=O)[C@H](CC(=O)O)NC(=O)[C@H](Cc2ccc(O)cc2)NC(=O)[C@](C)(CO)NC1=O` [peptide 9, Ac-Lys(N3)-rr-cyclo(c(methylene)-Prot3Ph-L-Bip-I-aMeS-YDPVC)-rr-NH2] yielded an IC50 (pERK, AsPC-1 cells; [2]) of 6200 nM, an IC50 (pERK, AsPC-1 cells; [3]) of 6800 nM and a half-life at 1 µM ([1]; HeLa cell homogenate) greater than 6.2 h. The IC50 (KRAS^G12D) was less than 1 nM, the EC50 (HeLa cells; read-out: NanoClick (HeLa) 4 h EC50, 4 h) was 1490 nM and the EC50 (HeLa cells; read-out: NanoClick (HeLa) 18 h EC50, 18 h) was 148 nM. The EC50 (HeLa cells; read-out: NanoClick permeability EC50 at 4 h, 4 h) was 1500 nM and the EC50 (HeLa cells; read-out: NanoClick permeability EC50 at 18 h, 18 h) was 150 nM.
